We go through one molecule from ChEMBL document CHEMBL4396917, “Synthesis and biological evaluation of novel benzylidene-succinimide derivatives as noncytotoxic antiangiogenic inhibitors with anticolorectal cancer activity in vivo” (Eur J Med Chem, 2019).

Calls of active or inactive are those of the source. The calls are words filed in the database; no cut-off is given here.

Series [1] relates to HT-29. Briefly: Antitumor activity against human HT-29 cells xenografted in mouse assessed as reduction in cell proliferation in tumor at 20 to 60 mg/kg, po administered every other day for 3 weeks and measured at 20 days post treatment by Ki-67 staining based assay. It counts as functional, organism-based. On the technique in general: In xenograft studies the graft and the host belong to different species.

The subject of series [2] is HT-29. The series can be described thus: Induction of apoptosis in human HT-29 cells assessed as early apoptotic cells at 5 uM after 72 hrs by Annexin V-FITC/propidium iodide staining based flow cytometric analysis (reference value: 5.3%). It counts as cell-based. The following applies: ht-29, 72 h. On the technique in general: In flow cytometry, cells or beads pass a laser one at a time.

Series [3] is described as follows: Induction of apoptosis in VEGF-stimulated HUVEC assessed as viable cells at 5 uM after 24 hrs by Annexin V-FITC/propidium iodide staining based flow cytometric analysis (reference value: 69.6%). It counts as cell-based. The following applies: human, read-out: Activity. Summed up: (§1)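 HUVECs plated at 5×10^5 per well and treated 24 h with 1, 5, 10 or 20 μM. Detached and adherent cells were pooled, washed in ice-cold PBS and resuspended in fresh medium. 1×10^5 cells were stained with annexin-V-FITC in annexin-V buffer for 20 min in the dark, then PI (50 μg/mL) was added. Read-out by flow cytometry.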

A short description of series [4]: Induction of apoptosis in VEGF-stimulated HUVEC assessed as viable cells at 1 uM after 24 hrs by Annexin V-FITC/propidium iodide staining based flow cytometric analysis (reference value: 69.6%). It counts as cell-based. The following applies: human, read-out: Activity. Summed up:
as §1

Series [5] deals with HUVEC. The series can be described thus: Antimigratory activity in HUVEC assessed as reduction in VEGF-induced cell migration at 2.5 uM measured after 12 hrs by wound healing assay relative to control. Type of series: functional. The following applies: Homo sapiens. Summed up:
(§2)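 Confluent HUVECs starved 12 h in M200 with 2% FBS, scratched with pipette tip; fresh M200 with 25 ng/mL VEGF plus vehicle, 2.5 μM sunitinib or compound (1, 2.5 μM); wound imaged at 0, 6, 12 and 24 h by inverted microscopy.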

Series [6] is described as follows: Induction of apoptosis in human HT-29 cells assessed as viable cells at 5 uM after 48 hrs by Annexin V-FITC/propidium iodide staining based flow cytometric analysis (reference value: 81.1%). The following applies: read-out: Activity. It counts as cell-based.
The test system of series [7] is HUVEC. The series can be described thus: Effect on total FAK expression in VEGF-induced HUVEC at 1 to 20 uM pre-incubated for 2 hrs followed by VEGF stimulation and measured after 15 mins by Western blot analysis. It counts as ADME, cell-based. The following applies: human, 0.25 h. Summed up:
(§3)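 HUVECs serum-starved overnight, pretreated with compound (methods: 1, 2.5, 5, 10 μM for 2 h; legend: 1, 5, 10, 20 μM for 1.5 h), then VEGF 50 ng/mL (methods: VEGF165, 15 min; legend: 30 min); lysates equalized by Bradford, ~20 μg protein resolved on gradient SDS-PAGE, immunoblotted, ECL detection.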
On the technique in general: In western blotting, separated proteins are transferred to a membrane and probed.

The subject of series [8] is HUVEC. Briefly: Antimigratory activity in HUVEC assessed as reduction in VEGF-induced cell migration at 2.5 uM measured after 6 hrs by wound healing assay relative to control. The note with it: Homo sapiens. It counts as functional. Summed up: as §2
For series [9], the system named is HUVEC. The series can be described thus: Antiangiogenic activity against HUVEC assessed as inhibition of cell proliferation measured […] by MTT assay. It counts as functional, cell-based. The note with it: Homo sapiens.
Series [10] relates to HUVEC. The series can be described thus: Effect on total STAT3 expression in VEGF-induced HUVEC at 1 to 20 uM pre-incubated for 2 hrs followed by VEGF stimulation and measured after 15 mins by Western blot analysis. The following applies: human, 0.25 h. It counts as ADME, cell-based. Summed up: as §3
In series [11] the test system is HT-29. Briefly: Induction of apoptosis in human HT-29 cells assessed as necrotic cells at 1 uM after 24 hrs by Annexin V-FITC/propidium iodide staining based flow cytometric analysis (reference value: 3.9%). It counts as cell-based. The following applies: ht-29, 24 h.
Series [12] concerns HUVEC. The series can be described thus: Effect on total Src expression in VEGF-induced HUVEC at 1 to 20 uM pre-incubated for 2 hrs followed by VEGF stimulation and measured after 15 mins by Western blot analysis. It counts as ADME, cell-based. The following applies: human, 0.25 h. Summed up: as §3
A further series deals with NCM460. The series can be described thus: Cytotoxicity against human NCM460 cells assessed as reduction in cell growth after 72 hrs by MTT assay. It counts as cell-based. The note with it: NCM460, 72 h.
The target in series [13] is RAC-alpha serine/threonine-protein kinase (Homo sapiens) (UniProt P31749). The series can be described thus: Inhibition of AKT1 (unknown origin) at 10 uM using myelin basic protein as substrate in presence of [gamma-33P]-ATP by scintillation counting analysis relative to control. Summed up: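 Radiometric kinase assay: kinase (5–10 mU) in 25 mM Tris pH 7.5, 0.02 mM EGTA, 0.66 mg/mL myelin basic protein, magnesium acetate and [γ-33P]ATP. The reaction was started with Mg-ATP, run 40 min at room temperature and stopped with 3% phosphoric acid. Samples were spotted on P30 filters, washed with 75 mM phosphoric acid and methanol, then scintillation counted. Tested at 10 μM; mean of three independent experiments.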
Sequence of RAC-alpha serine/threonine-protein kinase (Homo sapiens) (P31749 whole entry): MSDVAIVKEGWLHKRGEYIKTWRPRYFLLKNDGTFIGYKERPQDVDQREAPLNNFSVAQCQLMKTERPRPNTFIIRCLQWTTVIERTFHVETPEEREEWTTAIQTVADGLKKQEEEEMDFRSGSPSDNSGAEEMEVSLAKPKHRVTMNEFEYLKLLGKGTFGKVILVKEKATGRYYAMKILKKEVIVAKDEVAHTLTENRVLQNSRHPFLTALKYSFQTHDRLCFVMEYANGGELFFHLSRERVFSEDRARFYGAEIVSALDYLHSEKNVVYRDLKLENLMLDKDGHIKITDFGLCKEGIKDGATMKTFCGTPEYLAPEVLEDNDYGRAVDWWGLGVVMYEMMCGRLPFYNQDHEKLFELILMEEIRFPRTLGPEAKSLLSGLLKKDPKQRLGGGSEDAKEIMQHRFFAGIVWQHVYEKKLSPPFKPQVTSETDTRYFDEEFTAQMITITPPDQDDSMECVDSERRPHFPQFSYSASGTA

For series [14], the target named is Mitogen-activated protein kinase 3 (Homo sapiens) (UniProt P27361). Briefly: Inhibition of ERK1 (unknown origin) at 10 uM using myelin basic protein as substrate in presence of [gamma-33P]-ATP by scintillation counting analysis relative to control. Summed up: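 Radiometric kinase panel run by a contract lab. Kinase (5–10 mU) in 25 mM Tris pH 7.5, 0.02 mM EGTA, 0.66 mg/mL myelin basic protein, magnesium acetate and [γ-33P]-ATP (about 500 cpm/pmol). Started with Mg-ATP mix, 40 min at room temperature, stopped with 3% phosphoric acid. Spotted on P30 filters, washed in 75 mM phosphoric acid and methanol, scintillation counted. Mean ± SD of three independent experiments.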
Sequence of Mitogen-activated protein kinase 3 (Homo sapiens) (P27361 whole entry): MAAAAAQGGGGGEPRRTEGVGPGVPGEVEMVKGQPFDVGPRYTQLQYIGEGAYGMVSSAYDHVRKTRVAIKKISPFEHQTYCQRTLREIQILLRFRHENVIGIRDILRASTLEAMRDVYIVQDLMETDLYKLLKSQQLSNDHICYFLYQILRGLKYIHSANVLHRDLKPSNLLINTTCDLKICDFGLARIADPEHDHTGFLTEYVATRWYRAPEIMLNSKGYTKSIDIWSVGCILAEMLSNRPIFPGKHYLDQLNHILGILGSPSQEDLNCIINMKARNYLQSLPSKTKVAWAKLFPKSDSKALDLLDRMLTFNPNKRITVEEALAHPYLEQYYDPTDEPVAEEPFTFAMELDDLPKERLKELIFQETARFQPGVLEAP

For series [15], the system named is HT-29. The series can be described thus: Induction of apoptosis in human HT-29 cells assessed as late apoptotic cells at 5 uM after 48 hrs by Annexin V-FITC/propidium iodide staining based flow cytometric analysis (reference value: 12.3%). It counts as cell-based. The following applies: ht-29, 48 h.
The subject of series [16] is HT-29. Briefly: Induction of apoptosis in human HT-29 cells assessed as late apoptotic cells at 1 uM after 24 hrs by Annexin V-FITC/propidium iodide staining based flow cytometric analysis (reference value: 13.4%). Type of series: cell-based. The note with it: ht-29, 24 h.
The test system of series [17] is HUVEC. Briefly: Induction of apoptosis in VEGF-stimulated HUVEC assessed as late apoptotic cells at 5 uM after 24 hrs by Annexin V-FITC/propidium iodide staining based flow cytometric analysis (reference value: 11.3%). Type of series: cell-based. The note with it: human. Summed up:
as §1

Series [18] concerns the target Vascular endothelial growth factor receptor 2 (Homo sapiens) (UniProt P35968). The series can be described thus: Inhibition of VEGFR2 in VEGF-stimulated HUVEC assessed as suppression of VEGFR2 phosphorylation at Tyr1175 residue pre-incubated for 2 hrs followed by VEGF stimulation for 15 mins by Western blot analysis. Type of series: cell-based. Summed up: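 HUVECs serum-starved overnight, pretreated 2 h with 1, 2.5, 5 or 10 μM compound, then stimulated 15 min with 50 ng/mL VEGF165. Lysed in Tris/EDTA/Triton/deoxycholate/SDS buffer with phosphatase and protease inhibitors. Protein equalized by Bradford, about 20 μg resolved on gradient SDS-PAGE. Blots probed for phospho and total VEGFR2 (Tyr1175), ERK1/2 (Thr202/Tyr204) and AKT (Ser473) against actin, with HRP/ECL detection.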

Series [19] relates to HUVEC. Briefly: Antiinvasive activity in HUVEC assessed as inhibition of VEGF-induced cell invasion at 20 uM after 6 hrs by crystal violet staining based transwell assay relative to control. It counts as functional. The note with it: Homo sapiens. Summed up: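 Transwell: 1×10⁴ HUVECs in serum-free M200 in top chamber with vehicle or compound; bottom chamber M200 with 10% FBS; 6 h at 37°C; cells on membrane underside fixed in 4% paraformaldehyde, stained 0.1% crystal violet, imaged and counted.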

Sequence of Vascular endothelial growth factor receptor 2 (Homo sapiens) (P35968 whole entry): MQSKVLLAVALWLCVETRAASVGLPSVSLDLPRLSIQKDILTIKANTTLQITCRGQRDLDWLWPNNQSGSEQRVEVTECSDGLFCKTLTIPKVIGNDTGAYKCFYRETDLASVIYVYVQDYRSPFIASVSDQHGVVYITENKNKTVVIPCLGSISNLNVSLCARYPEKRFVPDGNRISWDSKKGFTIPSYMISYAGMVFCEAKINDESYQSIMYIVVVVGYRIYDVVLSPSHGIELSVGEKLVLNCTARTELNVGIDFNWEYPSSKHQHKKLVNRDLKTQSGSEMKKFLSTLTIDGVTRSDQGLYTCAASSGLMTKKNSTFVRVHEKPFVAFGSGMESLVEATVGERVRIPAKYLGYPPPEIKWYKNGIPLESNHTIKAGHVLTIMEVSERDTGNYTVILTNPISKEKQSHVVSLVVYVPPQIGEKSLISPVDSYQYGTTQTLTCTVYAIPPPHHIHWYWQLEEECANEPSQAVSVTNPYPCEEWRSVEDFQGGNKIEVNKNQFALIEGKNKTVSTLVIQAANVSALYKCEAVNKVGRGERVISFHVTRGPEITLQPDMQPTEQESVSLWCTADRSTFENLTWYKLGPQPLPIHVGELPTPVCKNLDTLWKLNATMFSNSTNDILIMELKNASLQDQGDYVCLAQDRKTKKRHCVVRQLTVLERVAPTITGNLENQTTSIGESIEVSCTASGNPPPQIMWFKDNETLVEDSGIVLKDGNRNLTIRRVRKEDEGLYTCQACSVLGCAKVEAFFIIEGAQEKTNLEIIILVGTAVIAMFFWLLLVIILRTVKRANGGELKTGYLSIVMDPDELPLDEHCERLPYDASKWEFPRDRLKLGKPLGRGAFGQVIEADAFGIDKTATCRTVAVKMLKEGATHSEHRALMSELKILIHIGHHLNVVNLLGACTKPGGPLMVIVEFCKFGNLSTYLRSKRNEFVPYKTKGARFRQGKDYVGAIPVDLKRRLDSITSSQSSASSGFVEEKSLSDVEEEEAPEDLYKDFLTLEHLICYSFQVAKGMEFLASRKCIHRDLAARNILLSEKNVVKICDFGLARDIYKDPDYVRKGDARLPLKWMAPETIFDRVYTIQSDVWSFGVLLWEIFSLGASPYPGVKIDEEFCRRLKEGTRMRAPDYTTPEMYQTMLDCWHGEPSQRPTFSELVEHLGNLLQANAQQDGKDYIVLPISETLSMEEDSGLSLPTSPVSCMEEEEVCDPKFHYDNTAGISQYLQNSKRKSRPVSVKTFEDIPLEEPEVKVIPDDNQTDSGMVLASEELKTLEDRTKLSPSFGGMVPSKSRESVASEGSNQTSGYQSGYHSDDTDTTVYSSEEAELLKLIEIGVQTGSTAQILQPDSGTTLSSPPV

Regarding `COc1ccc(NC(=O)c2cccc(/C=C3\CC(=O)N(c4ccc(C)cc4)C3=O)c2)cc1`, the inhibition result with HT-29 [1] was “Active”. Besides, the Activity was 9.8% in the series on HT-29 [2]; “Not Active” in the series on HUVEC [7]; “Not Active” with HUVEC [10]; 4.4% in the series with HT-29 [11]; “Not Active” with HUVEC [12]; 13.1% with HT-29 [15]. Further, the Activity in the series on HT-29 [16] came to 14.4%; in the series with HUVEC [17] it was 9.7%. Besides, the viability at 24 h, 5 µM in [3] came out at 75.4%. For the same molecule, the viability at 24 h, 1 µM in series [4] amounted to 72.6%. Moreover, the inhibition at 2.5 µM turned out to be 50% with HUVEC [5] and 30% in the series with HUVEC [8]. Further, the viability at 48 h, 5 µM in series [6] stood at 76.1%. In addition, the inhibition entry in the series on HUVEC [9] was “Dose-dependent effect”; in series [13], 50 to 70%; in series [14], 50 to 70%; in series [18], “Dose-dependent effect”. Besides, the IC50 is 26.6 µM in the series with HUVEC [9] (0.5 h) and > 100 µM with NCM460. The inhibition at 20 µM in the series on HUVEC [19] was 70%.

The inhibition is the percentage by which the read-out fell short of the control. As usually defined, the IC50 is the point on the concentration scale where inhibition reaches its midpoint.
